For 1 molecule, Activity and IC50 results are on record in ChEMBL document CHEMBL5346918, “Design, synthesis and biological evaluation of Nucleosidic CD99 inhibitors that selectively reduce Ewing sarcoma viability” (Eur J Med Chem, 2023).

The subject of experiment [1] is TC-32. Briefly: Induction of apoptosis in human TC-32 cells assessed as increase in hypodiploid subG1 population at 0.1 to 0.4 uM incubated for 48 hrs by propidium iodide staining based flow cytometry. Type of experiment: functional, cell-based. The note with it: dose 0.1-0.4 µM. Summed up: (§1)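 Treatment same as the apoptosis blots (48 h; 0.1–0.4 μM or 10–40 μM). Adherent cells trypsinized and pooled with floating cells, then washed in PBS. Fixed in ice-cold 70% ethanol 1 h on ice, rehydrated, RNase A 100 μg/mL. Stained with propidium iodide at 50 μg/mL final for 1 h on ice. Sub-G1 fraction read by flow cytometry.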
For orientation: Flow cytometry measures light scatter and fluorescence of single cells or particles in a stream.

A further experiment concerns SAOS-2. As to the kind of experiment: Cytotoxicity against human SAOS-2 cells assessed as reduction in cell viability incubated for 48 hrs by CellTiter-Blue reagent based […] assay. Type of experiment: functional. The settings on record: SAOS-2, 48 h. In short, it runs like this: (§2)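 Cells seeded and grown to 60–80% confluency (usually 18–24 h), then treated 48 h with a range of concentrations prepared in each line's medium. CellTiter-Blue reagent added at the end of treatment and incubated 3–5 h at 37 °C, 5% CO₂. Fluorescence read at 560 nm excitation and 590 nm emission. IC50 from nonlinear regression, log(inhibitor) vs. normalized response.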
(In general: Resazurin is reduced to fluorescent resorufin, in cell work by metabolically active cells.)

The subject of experiment [2] is U2OS. As to the kind of experiment: Induction of apoptosis in human U2OS cells assessed as PARP cleavage at 0.1 to 0.4 uM incubated for 48 hrs by western blot analysis. Type of experiment: functional, cell-based. The settings on record: dose 0.1-0.4 µM. Summed up: (§3)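 Cells treated 48 h with three concentrations per agent (0.1, 0.2 or 0.4 μM for one; 10, 20 or 40 μM for another). Total cell lysates immunoblotted for PARP and caspase 3 and their cleaved products. Actin used as loading control and for normalization. ECL signal imaged on PVDF, bands quantified by densitometry.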
In general terms: In western blotting, separated proteins are transferred to a membrane and probed.

Experiment [3] relates to U2OS. Briefly: Cytotoxicity against human U2OS cells assessed as reduction in cell viability incubated for 48 hrs by CellTiter-Blue reagent based […] assay. Type of experiment: functional. Summed up: as §2
In experiment [4] the test system is TC-32. As to the kind of experiment: Cytotoxicity against human TC-32 cells assessed as reduction in cell viability incubated for 48 hrs by CellTiter-Blue reagent based […] assay. The settings on record: TC-32, 48 h. Type of experiment: functional. In short, it runs like this: as §2
Experiment [5] in a line: Cytotoxicity against human A4573 cells assessed as reduction in cell viability incubated for 48 hrs by CellTiter-Blue reagent based […] assay. In kind it is functional. The settings on record: A4573, 48 h. In short, it runs like this: as §2
Experiment [6] relates to U2OS. Briefly: Induction of apoptosis in human U2OS cells assessed as caspase-3 cleavage at 0.1 to 0.4 uM incubated for 48 hrs by western blot analysis. In kind it is functional, cell-based. The settings on record: dose 0.1-0.4 µM. In short, it runs like this: as §3
For experiment [7], the system named is TC-32. Briefly: Induction of apoptosis in human TC-32 cells assessed as caspase-3 cleavage at 0.1 to 0.4 uM incubated for 48 hrs by western blot analysis. Type of experiment: functional, cell-based. The settings on record: dose 0.1-0.4 µM. In short, it runs like this: as §3
Experiment [8] concerns TC-32. Briefly: Induction of apoptosis in human TC-32 cells assessed as PARP cleavage at 0.1 to 0.4 uM incubated for 48 hrs by western blot analysis. Type of experiment: functional, cell-based. The note with it: dose 0.1-0.4 µM. In short, it runs like this: as §3
Experiment [9] in a line: Cytotoxicity against human TC71 cells assessed as reduction in cell viability incubated for 48 hrs by CellTiter-Blue reagent based […] assay. Type of experiment: functional. The note with it: TC-71, 48 h. In short, it runs like this: as §2
For experiment [10], the system named is U2OS. Briefly: Induction of apoptosis in human U2OS cells assessed as increase in hypodiploid subG1 population at 0.1 to 0.4 uM incubated for 48 hrs by propidium iodide staining based flow cytometry. In kind it is functional, cell-based. The settings on record: dose 0.1-0.4 µM. In short, it runs like this: as §1

pIC50: −log10 of the molar value. Active and inactive are the calls of the source. The rule behind the calls is not given here. Some results are limits rather than exact numbers.

Consider `Nc1nc(Cl)nc2c1ncn2[C@@H]1O[C@H](CO)[C@@H](O)[C@@H]1F` [CLOFARABINE], for which the outcome with TC-32 [1], with TC-32 [7] and in the experiment with TC-32 [8] was Active. For the same molecule, the pIC50 (in general, the negative decadic logarithm of the IC50, by convention in mol/L) was not above 4.30 in the experiment on SAOS-2; not above 4.30 with U2OS [3]; 6.89 in the experiment on TC-32 [4]; 6.74 in experiment [5]; 7.05 in experiment [9]. Besides, the result in the experiment on U2OS [2], in the experiment with U2OS [6] and with U2OS [10] was inactive.
